# In ChEMBL document CHEMBL1154162, “Synthesis and structure-activity relationships of 2-(1,4'-bipiperidin-1'-yl)thiazolopyridine as H3 receptor antagonists” (Bioorg Med Chem Lett, 2009):
# Tests used:
# hERG (KCNH2) = hERG (KCNH2) (Homo sapiens, UniProt Q12809); test: in vitro
# Histamine H3 receptor [1] = target: Histamine H3 receptor (Homo sapiens, UniProt Q9Y5N1); test: Displacement of [3H]N-alpha-methylhistamine from human recombinant histamine H3 receptor expressed in HEK293 cells; assay type: cell-based
# Mus musculus [2] = test: Ex vivo displacement of [3H]N-alpha-methylhistamine from histamine H3 receptor in ICR mouse at 10 mg/kg, po by receptor occupancy assay relative to control; assay type: functional
# Outline: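 ICR mice dosed orally at 10 mg/kg. Cortex dissected 4 h after dosing and homogenized in ice-cold 50 mM Na2HPO4–KH2PO4 buffer pH 6.8, then frozen at −80 °C for at least 12 h. Protein measured by BCA. Incubation 30 min at room temperature, in quadruplicate. Stopped by filtration on PEI-presoaked GF/B plates and counted. Specific binding calculated as total minus nonspecific.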
# Histamine H3 receptor [3] = target: Histamine H3 receptor (Mus musculus, UniProt P58406); test: Displacement of [3H]N-alpha-methylhistamine from mouse brain histamine H3 receptor
# Histamine H3 receptor [4] = target: Histamine H3 receptor (Cavia porcellus, UniProt Q9JI35); test: Antagonist activity at guinea pig jejunum histamine H3 receptor by electric field stimulation assay; assay type: functional, tissue-based; settings: read-out: pA2 (converted)
# in vivo [5] = settings: rat, plasma, po, 10 mg/kg
# [6] = AUC (0 to 24 hrs) in monkey at 3 mg/kg, po; assay type: ADME, organism-based, Macaca mulatta; parameters: time < 24 hr, dose 3 mg/kg, route oral; settings: rhesus monkey, plasma
# Outline: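 Monkeys dosed orally at 3 mg/kg. AUC calculated over 0–24 h.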
# [7] = Cmax in monkey; assay type: ADME, organism-based, Macaca mulatta; settings: rhesus monkey, in vivo
# Outline: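 Monkeys dosed orally at 3 mg/kg. Cmax taken from the plasma profile.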
# [8] = Cmax in rat; assay type: ADME, organism-based; settings: in vivo
# Outline: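 Rats dosed orally at 10 mg/kg. Cmax taken from the plasma profile.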
# Mus musculus [9] = test: Ex vivo displacement of [3H]N-alpha-methylhistamine from histamine H3 receptor in ICR mouse at 10 mg/kg, po by receptor occupancy assay relative to control
# in vivo [10] = settings: ICR, mouse, brain/plasma, po, 30 mg/kg
# Sequence of Histamine H3 receptor (Mus musculus, UniProt P58406) (P58406 whole entry): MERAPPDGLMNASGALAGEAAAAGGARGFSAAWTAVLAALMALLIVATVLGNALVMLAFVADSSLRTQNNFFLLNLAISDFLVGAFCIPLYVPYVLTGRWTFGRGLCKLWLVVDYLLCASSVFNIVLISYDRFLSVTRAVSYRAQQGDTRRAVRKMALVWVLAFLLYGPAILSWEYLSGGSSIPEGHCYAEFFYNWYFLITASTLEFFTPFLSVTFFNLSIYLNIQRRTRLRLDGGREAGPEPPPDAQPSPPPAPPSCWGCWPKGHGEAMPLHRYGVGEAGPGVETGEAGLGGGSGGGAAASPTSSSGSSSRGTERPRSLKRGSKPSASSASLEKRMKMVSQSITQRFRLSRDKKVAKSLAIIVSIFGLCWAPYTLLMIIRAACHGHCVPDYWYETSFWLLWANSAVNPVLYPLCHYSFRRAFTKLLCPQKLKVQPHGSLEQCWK
# Sequence of Histamine H3 receptor (Homo sapiens, UniProt Q9Y5N1) (Q9Y5N1 whole entry): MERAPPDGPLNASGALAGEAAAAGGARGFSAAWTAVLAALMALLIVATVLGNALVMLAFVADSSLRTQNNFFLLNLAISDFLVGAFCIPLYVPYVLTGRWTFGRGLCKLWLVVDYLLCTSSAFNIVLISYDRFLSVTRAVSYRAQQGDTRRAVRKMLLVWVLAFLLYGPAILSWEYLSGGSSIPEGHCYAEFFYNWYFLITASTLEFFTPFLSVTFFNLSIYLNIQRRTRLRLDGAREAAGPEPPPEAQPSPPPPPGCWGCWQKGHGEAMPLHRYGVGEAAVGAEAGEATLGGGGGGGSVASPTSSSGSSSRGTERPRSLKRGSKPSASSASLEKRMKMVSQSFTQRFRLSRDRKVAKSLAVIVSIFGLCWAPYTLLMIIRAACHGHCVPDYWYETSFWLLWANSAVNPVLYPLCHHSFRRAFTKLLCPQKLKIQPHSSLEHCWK
# Sequence of hERG (KCNH2) (Q12809 whole entry): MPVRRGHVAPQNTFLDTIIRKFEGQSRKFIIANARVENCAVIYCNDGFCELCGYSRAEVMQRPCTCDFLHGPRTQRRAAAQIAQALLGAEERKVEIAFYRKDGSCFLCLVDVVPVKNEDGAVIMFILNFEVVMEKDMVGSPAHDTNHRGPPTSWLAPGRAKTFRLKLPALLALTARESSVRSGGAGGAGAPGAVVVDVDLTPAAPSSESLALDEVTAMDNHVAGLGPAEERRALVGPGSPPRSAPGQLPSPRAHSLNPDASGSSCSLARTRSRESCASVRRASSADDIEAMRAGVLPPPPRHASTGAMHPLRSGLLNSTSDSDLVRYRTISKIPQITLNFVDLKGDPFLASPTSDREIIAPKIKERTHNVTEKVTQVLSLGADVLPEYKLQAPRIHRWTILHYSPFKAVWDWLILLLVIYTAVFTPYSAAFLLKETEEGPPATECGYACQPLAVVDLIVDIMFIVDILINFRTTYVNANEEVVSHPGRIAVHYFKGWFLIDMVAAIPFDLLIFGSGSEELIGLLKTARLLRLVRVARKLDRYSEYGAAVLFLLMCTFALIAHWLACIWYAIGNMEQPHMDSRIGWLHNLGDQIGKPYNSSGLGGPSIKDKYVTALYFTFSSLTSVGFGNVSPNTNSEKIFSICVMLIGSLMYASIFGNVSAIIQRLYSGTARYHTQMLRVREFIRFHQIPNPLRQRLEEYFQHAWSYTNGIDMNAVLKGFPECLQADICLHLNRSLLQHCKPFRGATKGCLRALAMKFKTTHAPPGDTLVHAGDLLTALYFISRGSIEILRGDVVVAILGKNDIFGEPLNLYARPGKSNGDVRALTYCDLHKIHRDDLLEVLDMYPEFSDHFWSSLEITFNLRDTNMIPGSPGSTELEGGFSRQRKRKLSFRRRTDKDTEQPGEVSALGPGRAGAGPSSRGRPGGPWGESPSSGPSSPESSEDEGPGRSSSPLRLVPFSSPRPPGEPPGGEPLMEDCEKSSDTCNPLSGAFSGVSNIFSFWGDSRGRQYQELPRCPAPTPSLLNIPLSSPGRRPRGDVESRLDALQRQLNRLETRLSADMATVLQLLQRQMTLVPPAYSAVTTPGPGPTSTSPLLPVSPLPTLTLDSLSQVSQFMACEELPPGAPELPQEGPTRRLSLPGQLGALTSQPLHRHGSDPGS
# Sequence of Histamine H3 receptor (Cavia porcellus, UniProt Q9JI35) (Q9JI35 whole entry): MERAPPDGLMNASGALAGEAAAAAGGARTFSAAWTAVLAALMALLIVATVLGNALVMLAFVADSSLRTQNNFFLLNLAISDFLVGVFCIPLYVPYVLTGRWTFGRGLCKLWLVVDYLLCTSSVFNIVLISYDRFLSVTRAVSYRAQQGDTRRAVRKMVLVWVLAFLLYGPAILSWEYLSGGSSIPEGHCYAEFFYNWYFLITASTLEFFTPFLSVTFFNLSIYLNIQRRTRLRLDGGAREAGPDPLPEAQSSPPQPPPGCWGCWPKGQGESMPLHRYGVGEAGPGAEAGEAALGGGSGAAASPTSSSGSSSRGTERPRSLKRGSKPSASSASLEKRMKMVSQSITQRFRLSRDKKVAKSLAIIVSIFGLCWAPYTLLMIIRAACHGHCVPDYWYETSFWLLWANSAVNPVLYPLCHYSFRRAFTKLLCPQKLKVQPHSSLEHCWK
structure (smiles),measurement,setting,value
Nc1cnc(-c2cnc3nc(N4CCC(N5CCCCC5)CC4)sc3c2)cn1,inhibition at 10 µM,hERG (KCNH2),20%
COc1cccc(-c2cc3sc(N4CCC(N5CCCCC5)CC4)nc3cn2)c1,Ki,Histamine H3 receptor [1],230 nM
c1ncc(-c2cnc3nc(N4CCC(N5CCCCC5)CC4)sc3c2)cn1,inhibition at 10 µM,hERG (KCNH2),30%
same,Activity,Mus musculus [2],0%
same,Ki,Histamine H3 receptor [3],66 nM
Fc1ncccc1-c1cc2sc(N3CCC(N4CCCCC4)CC3)nc2cn1,inhibition at 10 µM,hERG (KCNH2),88%
c1cnc2nc(N3CCC(N4CCCCC4)CC3)sc2c1,Ki,Histamine H3 receptor [1],139 nM
CC(=O)Nc1cc2sc(N3CCC(N4CCCCC4)CC3)nc2cn1,Ki,Histamine H3 receptor [1],53 nM
Clc1cnc2nc(N3CCC(N4CCCCC4)CC3)sc2c1,Ki,Histamine H3 receptor [1],125 nM
N#Cc1ccc(-c2cc3sc(N4CCC(N5CCCCC5)CC4)nc3cn2)cc1,Ki,Histamine H3 receptor [1],126 nM
c1cc2sc(N3CCC(N4CCCCC4)CC3)nc2cn1,Ki,Histamine H3 receptor [1],128 nM
COc1cc(-c2cnc3nc(N4CCC(N5CCCCC5)CC4)sc3c2)ccn1,inhibition at 10 µM,hERG (KCNH2),98%
CC(=O)c1cccc(-c2cnc3nc(N4CCC(N5CCCCC5)CC4)sc3c2)c1,Ki,Histamine H3 receptor [1],33 nM
CCCN1CCN(c2nc3cnccc3s2)CC1,Kb,Histamine H3 receptor [4],56.2 nM
Oc1ccc(-c2cc3sc(N4CCC(N5CCCCC5)CC4)nc3cn2)cn1,Activity,Mus musculus [2],1%
same,Ki,Histamine H3 receptor [3],20 nM
CC(=O)Nc1cnc2nc(N3CCC(N4CCCCC4)CC3)sc2c1,Ki,Histamine H3 receptor [1],31 nM
Brc1cnc2nc(N3CCC(N4CCCCC4)CC3)sc2c1,Ki,Histamine H3 receptor [1],141 nM
N#Cc1cnc2nc(N3CCC(N4CCCCC4)CC3)sc2c1,Ki,Histamine H3 receptor [1],36 nM
CC(=O)c1cccc(-c2cc3sc(N4CCC(N5CCCCC5)CC4)nc3cn2)c1,Ki,Histamine H3 receptor [1],80 nM
Oc1ccc(-c2cc3sc(N4CCC(N5CCCCC5)CC4)nc3cn2)cc1,Ki,Histamine H3 receptor [1],213 nM
Nc1ccc(-c2cnc3nc(N4CCC(N5CCCCC5)CC4)sc3c2)cn1,Activity,Mus musculus [2],3%
Oc1ccc(-c2cnc3nc(N4CCC(N5CCCCC5)CC4)sc3c2)cc1,Ki,Histamine H3 receptor [1],59 nM
COc1cc(-c2cc3sc(N4CCC(N5CCCCC5)CC4)nc3cn2)ccn1,inhibition at 10 µM,hERG (KCNH2),91%
N#Cc1cc(-c2cnc3nc(N4CCC(N5CCCCC5)CC4)sc3c2)ccc1F,AUC(0-t) at 6 h,in vivo [5],339 ng·h/mL
Nc1cnc2nc(N3CCC(N4CCCCC4)CC3)sc2c1,Ki,Histamine H3 receptor [1],79 nM
Fc1cc(-c2cc3sc(N4CCC(N5CCCCC5)CC4)nc3cn2)ccn1,inhibition at 10 µM,hERG (KCNH2),85%
CC(=O)Nc1ccc(-c2cnc3nc(N4CCC(N5CCCCC5)CC4)sc3c2)cn1,inhibition at 10 µM,hERG (KCNH2),20%
same,Activity,Mus musculus [2],45%
same,Ki,Histamine H3 receptor [3],20 nM
N#Cc1cc(-c2cc3sc(N4CCC(N5CCCCC5)CC4)nc3cn2)ccc1F,Ki,Histamine H3 receptor [1],46 nM
Fc1ccc(-c2cc3sc(N4CCC(N5CCCCC5)CC4)nc3cn2)cn1,AUC(0-t) at 24 h,[6],624 ng·h/mL
same,AUC(0-t) at 6 h,in vivo [5],1070 ng·h/mL
same,Cmax,[7],33 ng/mL
same,Cmax,[8],234 ng/mL
same,Activity,Mus musculus [2],95%
same,Ki,Histamine H3 receptor [3],89 nM
Clc1ccc2nc(N3CCC(N4CCCCC4)CC3)sc2n1,Ki,Histamine H3 receptor [1],1700 nM
COc1cccc(-c2cnc3nc(N4CCC(N5CCCCC5)CC4)sc3c2)c1,Ki,Histamine H3 receptor [1],140 nM
N#Cc1cc2sc(N3CCC(N4CCCCC4)CC3)nc2cn1,Ki,Histamine H3 receptor [1],35 nM
Nc1cc2sc(N3CCC(N4CCCCC4)CC3)nc2cn1,Ki,Histamine H3 receptor [1],73 nM
Clc1cc2sc(N3CCC(N4CCCCC4)CC3)nc2cn1,inhibition at 10 µM,hERG (KCNH2),59%
same,Activity,Mus musculus [9],80%
same,AUC(0-t) at 6 h,in vivo [5],56 ng·h/mL
same,Kp at 96 h,in vivo [10],4.52
same,Ki,Histamine H3 receptor [3],75 nM
